Source: ChEMBL document CHEMBL1129622, “Synthesis of non-nucleoside analogs of toyocamycin, sangivamycin, and thiosangivamycin: the effect of certain 4- and 4,6-substituents on the antiviral activity of pyrrolo[2,3-d]pyrimidines” (J Med Chem, 1996)

Assays:
[1] = tested on: HFF; experiment: Cytotoxicity produced in human foreskin fibroblasts (HFF) cells estimated by visual scoring of cells unaffected by virus infection.; assay type: ADME, cell-based
Outline: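 Uninfected HFF cells in the HCMV plaque-reduction plates were examined at 35-fold magnification on the day of plaque staining. Drug-induced cytopathology was scored 0–4. IC50 from regression of percent inhibition against log concentration, average of two or more experiments.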

[2] = tested on: Human alphaherpesvirus 1; experiment: Antiviral activity against herpes simplex virus type 1 using ELISA; assay type: functional, organism-based
[3] = tested on: Human betaherpesvirus 5; experiment: Antiviral activity against human cytomegalovirus (HCMV) in plaque reduction assay; assay type: functional, organism-based
Outline: (§1)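 Plaque reduction in HFF monolayers (MEM(E), 10% FBS) infected with a 0.2 mL inoculum of ca. 100 PFU HCMV Towne strain. Compounds were dissolved in the overlay medium. IC50 from linear regression of percent inhibition against log concentration, average of two or more experiments. Ganciclovir positive control.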

[4] = tested on: KB; experiment: Cytotoxicity (growth inhibition) against human epidermoid oral carcinoma KB cell line.; assay type: functional, cell-based
Outline: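 KB cells grown in MEM(H) with 10% calf serum. Cytotoxicity measured by a staining method. IC50 from linear regression of percent inhibition against log drug concentration, average of two or more experiments.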

[5] = tested on: Human betaherpesvirus 5; experiment: Antiviral activity against human cytomegalovirus by plaque reduction assay; assay type: functional, organism-based; outline: as §1
[6] = tested on: Human betaherpesvirus 5; experiment: Antiviral activity against human cytomegalo virus using ELISA; assay type: functional, organism-based
Outline: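 HCMV (Towne strain, plaque-purified isolate P0) measured by enzyme immunoassay in MRC-5 human embryonic lung cells grown in MEM(E) with 10% FBS. IC50 from linear regression of percent inhibition against log concentration, averaged over two or more experiments. Ganciclovir positive control.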

[7] = tested on: Human alphaherpesvirus 1; experiment: Antiviral activity against herpes simplex virus using ELISA; assay type: functional, organism-based
[8] = tested on: Human alphaherpesvirus 1; experiment: Inhibitory concentration against HSV-1; assay type: functional, organism-based
[9] = Half life was determined; assay type: ADME

Row | Structure (SMILES) | IC50 [1] | IC50 [4] | IC50 [5] | further results
1 | Cc1cccc(Cn2c(N)c(C#N)c3c(N)ncnc32)c1 | 100 µM | > 100 µM |  | IC50 [2]: > 100 µM; IC50 [3]: 32 µM
2 | Nc1nc2c(ncn2COCCO)c(=O)[nH]1 [ACYCLOVIR] | > 100 µM | > 100 µM | > 100 µM | 
3 | N#Cc1c(Br)n(COCc2ccccc2)c2ncnc(N)c12 | > 100 µM | > 100 µM | > 100 µM | 
4 | CCOCn1c(N)c(C(N)=O)c2c(N)ncnc21 | > 100 µM | > 100 µM | > 100 µM | IC50 [6]: > 100 µM
5 | CCOCn1cc(C#N)c2c(Cl)ncnc21 |  |  | > 100 µM | 
6 | COCCOCn1cc(C(=N)S)c2c(S)ncnc21 |  |  | > 100 µM | 
7 | Nc1nc2c(ncn2COC(CO)CO)c(=O)[nH]1 [GANCICLOVIR] | > 100 µM | > 320 µM |  | IC50 [6]: 2.2 µM
8 | COCCOCn1cc(C(N)=S)c2c(N)ncnc21 | > 100 µM |  | 1.3 µM | 
9 | CCOCn1cc(C(=N)S)c2c(NC)ncnc21 |  |  | 20 µM | 
10 | CCNc1ncnc2c1c(C(=N)S)cn2COCC |  |  | > 100 µM | 
11 | N#Cc1c(N)n(Cc2ccccc2)c2ncnc(N)c12 | 100 µM | 34 µM |  | IC50 [2]: 10 µM; IC50 [3]: 3.3 µM
12 | COCCOCn1c(N(C)C)c(C#N)c2c(N)ncnc21 | > 100 µM | > 100 µM | > 100 µM | IC50 [7]: > 100 µM
13 | CCOCn1c(N)c(C#N)c2c(N)ncnc21 | > 100 µM | 138 µM | 7.2 µM | IC50 [7]: 68 µM; IC50 [6]: 12 µM
14 | CNc1ncnc2c1c(C(=N)S)cn2COCCOC |  |  | 20 µM | IC50 [8]: 30 µM
15 | COCCOCn1cc(C(=N)S)c2c(OC)ncnc21 |  |  | > 100 µM | 
16 | COCCOCn1cc(C#N)c2c(N(C)C)ncnc21 |  |  | > 100 µM | 
17 | COCCOCn1cc(C#N)c2c(OC)ncnc21 |  |  | > 100 µM | 
18 | COCCOCn1c(N)c(C(N)=S)c2c(N)ncnc21 | > 100 µM | > 320 µM | 5 µM | IC50 [7]: 100 µM; IC50 [6]: 20 µM
19 | CCNc1ncnc2c1c(C#N)cn2COCC |  |  | > 100 µM | 
20 | COCCOCn1cc(C#N)c2c(O)ncnc21 |  |  | > 100 µM | 

Row | Structure (SMILES) | IC50 [1] | IC50 [4] | IC50 [5] | further results
21 | COCCOCn1cc(C(=N)S)c2cncnc21 |  |  | > 100 µM | 
22 | CCNc1ncnc2c1c(C#N)cn2COCCOC |  |  | > 100 µM | 
23 | COCCOCn1cc(C#N)c2cncnc21 |  |  | > 100 µM | 
24 | CCOCn1c(Br)c(C#N)c2c(N)ncnc21 | > 100 µM | > 100 µM | > 100 µM | 
25 | CCOCn1cc(C(=N)S)c2c(OC)ncnc21 |  |  | > 100 µM | 
26 | COCCOCn1c(N)c(C(N)=O)c2c(N)ncnc21 | > 100 µM | > 100 µM | > 100 µM | IC50 [6]: > 100 µM
27 | Cc1ccc(Cn2c(N)c(C#N)c3c(N)ncnc32)cc1 | 32 µM | > 100 µM |  | IC50 [2]: 60 µM; IC50 [3]: 0.3 µM
28 | COCCOCn1cc(C#N)c2c(Cl)ncnc21 |  |  | > 100 µM | 
29 | C=CCn1c(N)c(C#N)c2c(N)ncnc21 | 100 µM | > 100 µM |  | IC50 [2]: 40 µM; IC50 [3]: 1.9 µM
30 | NC(=O)c1c(N)n(COCc2ccccc2)c2ncnc(N)c12 | > 100 µM | > 100 µM | > 100 µM | IC50 [6]: > 100 µM
31 | CCOCn1cc(C#N)c2cncnc21 |  |  | > 100 µM | 
32 | CCOCn1cc(C(=N)S)c2c(N)ncnc21 | > 32 µM | 60 µM |  | 
33 | CCOCn1cc(C#N)c2c(N(C)C)ncnc21 |  |  | > 100 µM | 
34 | COCCOCn1cc(C#N)c2c(S)ncnc21 |  |  | > 100 µM | 
35 | COCCOCn1c(Br)c(C#N)c2c(N)ncnc21 | > 100 µM | > 100 µM | > 100 µM | 
36 | NC(=S)c1c(N)n(COCc2ccccc2)c2ncnc(N)c12 | > 100 µM | 225 µM | 16 µM | IC50 [7]: 60 µM; IC50 [6]: 19 µM
37 | COCCOCn1c(N)c(C#N)c2c(N)ncnc21 | > 100 µM | 210 µM | 8.2 µM | IC50 [7]: > 100 µM; IC50 [6]: 9 µM
38 | COc1ccc(Cn2c(N)c(C#N)c3c(N)ncnc32)cc1 | 100 µM | 50 µM |  | IC50 [2]: 10 µM; IC50 [3]: 9 µM
39 | COCCOCn1cc(C(=N)S)c2c(N(C)C)ncnc21 |  |  | > 100 µM | T1/2 [9]: 150 h
40 | CCOCn1cc(C#N)c2c(S)ncnc21 |  |  | > 100 µM | 

Row | Structure (SMILES) | IC50 [1] | IC50 [4] | IC50 [5] | further results
41 | CCOCn1cc(C#N)c2c(NC)ncnc21 |  |  | > 100 µM | 
42 | CCOCn1cc(C(=N)S)c2cncnc21 |  |  | > 100 µM | 
43 | CCCn1c(N)c(C#N)c2c(N)ncnc21 | 100 µM | 15 µM |  | IC50 [2]: 2.5 µM; IC50 [3]: 0.5 µM
44 | CNc1ncnc2c1c(C#N)cn2COCCOC |  |  | > 100 µM | 
45 | COCCOCn1cc(C(=N)S)c2c(O)ncnc21 |  |  | > 100 µM | 
46 | CCOCn1cc(C(=N)S)c2c(OCC)ncnc21 |  |  | > 100 µM | 
47 | CCOCn1cc(C(=N)S)c2c(N(C)C)ncnc21 |  |  | > 100 µM | 
48 | CCOCn1cc(C#N)c2c(N)ncnc21 | > 100 µM | > 100 µM | > 100 µM | 
49 | N#Cc1c(N)n(COCc2ccccc2)c2ncnc(N)c12 | > 100 µM | 118 µM | 2.8 µM | IC50 [7]: 12.5 µM; IC50 [6]: 9 µM
50 | CCNc1ncnc2c1c(C(=N)S)cn2COCCOC |  |  | > 100 µM | 
51 | CCOCn1cc(C#N)c2c(O)ncnc21 |  |  | > 100 µM | 
52 | CCOCn1cc(C#N)c2c(OC)ncnc21 |  |  | > 100 µM | 
53 | COCCOCn1cc(C#N)c2c(N)ncnc21 | > 100 µM | > 100 µM |  | IC50 [7]: > 100 µM
54 | CCOCn1c(N)c(C(=N)S)c2c(N)ncnc21 | > 100 µM | > 320 µM | 16 µM | IC50 [7]: 100 µM; IC50 [6]: 45 µM
55 | CNc1c(C#N)c2c(N)ncnc2n1COCCOC | > 100 µM | > 100 µM | > 100 µM | IC50 [7]: > 100 µM
56 | CCOc1ncnc2c1c(C#N)cn2COCCOC |  |  | > 100 µM | 
57 | CCOCn1cc(C(=N)S)c2c(O)ncnc21 |  |  | > 100 µM | 
58 | CCOCn1cc(C#N)c2c(OCC)ncnc21 |  |  | > 100 µM | 
